Results published in ChEMBL document CHEMBL3046122, “Preparation and biological activity of four epiprogoitrin myrosinase-derived products” (2001).
Activity calls are given as the source filed them. No cut-off for these calls is given here.

Experiments:
[1] = system: Lactuca sativa; test: Toxicity against Lactuca sativa (lettuce) assessed as seed radicle protrusion at low concentration after 7 days; assay type: functional, organism-based
In short: (§1)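 Lettuce (L. sativa cv. Romana) seeds were kept on filter paper at 20 °C for 7 days with each product at 0.4-32.0 mM. Seedlings were scored at the end for abnormalities: root apex necrosis, absent cotyledons, and imbibed seeds with broken coats from starting radicle protrusion.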

[2] = system: Lactuca sativa; test: Toxicity against Lactuca sativa (lettuce) assessed as root apex necrosis at low concentration after 7 days; assay type: functional, organism-based; in short: as §1
[3] = system: Lactuca sativa; test: Antigerminative activity against Lactuca sativa (lettuce) seeds at 1.2 mM after 7 days relative to control; assay type: functional
In short: (§2)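 Lettuce (L. sativa cv. Romana) seeds germinated on filter paper at 20 °C for 7 days with each product at 0.4-32.0 mM. Read-out is the mean percentage of normal seedlings, expressed as percent of the untreated control.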

[4] = system: Lactuca sativa; test: Antigerminative activity against Lactuca sativa (lettuce) seeds at 2 mM after 7 days relative to control; assay type: functional, organism-based; in short: as §2
[5] = system: Lactuca sativa; test: Toxicity against Lactuca sativa (lettuce) assessed as Inhibition of root growth at 0.4 to 2 mM after 7 days relative to control; assay type: functional, organism-based
In short: (§3)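 Lettuce (L. sativa cv. Romana) seeds were kept on filter paper at 20 °C for 7 days with each product at 0.4-32.0 mM. Root length of normal seedlings was measured at the end and given as percent of the untreated control. Three replicates were run.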

[6] = system: Lactuca sativa; test: Antigerminative activity against Lactuca sativa (lettuce) seeds up to 0.8 mM after 7 days relative to control; assay type: functional, organism-based; in short: as §2
[7] = system: Lactuca sativa; test: Toxicity against Lactuca sativa (lettuce) assessed as imbibed seed with broken seed coat at low concentration after 7 days; assay type: functional, organism-based; in short: as §1
[8] = system: Lactuca sativa; test: Toxicity against Lactuca sativa (lettuce) assessed as decrease in cotyledons at low concentration after 7 days; assay type: functional, organism-based; in short: as §1
[9] = system: Lactuca sativa; test: Toxicity against Lactuca sativa (lettuce) assessed as branched root formation at low concentration after 7 days; assay type: functional, organism-based
[10] = system: Lactuca sativa; test: Toxicity against Lactuca sativa (lettuce) assessed as Inhibition of root growth at 4 mM after 7 days relative to control; assay type: functional; design: scale not given: the % may be the effect or the level left
In short: (§4)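 Lettuce (L. sativa cv. Romana) seeds germinated on filter paper at 20 °C for 7 days with doses of 0.4-32.0 mM. Root length of normal seedlings was measured at the end and expressed as percent of control. Three replicates were run, with standard error given.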

[11] = system: Lactuca sativa; test: Toxicity against Lactuca sativa (lettuce) assessed as root tissue rotting at 32 mM after 7 days; assay type: functional, organism-based
[12] = system: Lactuca sativa; test: Toxicity against Lactuca sativa (lettuce) assessed as Inhibition of root growth at 8 to 32 mM after 7 days relative to control; assay type: functional, organism-based; in short: as §4
[13] = system: Lactuca sativa; test: Antigerminative activity against Lactuca sativa (lettuce) seeds up to 16 mM after 7 days relative to control; assay type: functional, organism-based
In short: (§5)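 Lettuce seeds (L. sativa cv. Romana) incubated on filter paper at 20 °C for 7 days with each product at 0.4-32.0 mM. Read-out was the mean percentage of normal seedlings, expressed as percent of the untreated control.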

[14] = system: Lactuca sativa; test: Toxicity against Lactuca sativa (lettuce) assessed as decrease in root hair at 24 to 32 mM after 7 days; assay type: functional, organism-based
[15] = system: Lactuca sativa; test: Antigerminative activity against Lactuca sativa (lettuce) seeds at 24 to 32 mM after 7 days relative to control; assay type: functional, organism-based; in short: as §5
[16] = system: Lactuca sativa; test: Toxicity against Lactuca sativa (lettuce) assessed as Inhibition of root growth up to 16 mM after 7 days relative to control; assay type: functional, organism-based; in short: as §3
[17] = system: Lactuca sativa; test: Antigerminative activity against Lactuca sativa (lettuce) seeds at 0.8 to 20 mM after 7 days relative to control; assay type: functional, organism-based; in short: as §2
[18] = system: Lactuca sativa; test: Antigerminative activity against Lactuca sativa (lettuce) seeds up to 2.4 to 3.2 mM after 7 days relative to control; assay type: functional, organism-based; in short: as §2
[19] = system: Lactuca sativa; test: Toxicity against Lactuca sativa (lettuce) assessed as Inhibition of root growth after 7 days relative to control; assay type: functional, organism-based; in short: as §3

Row | Structure (SMILES) | Activity [1] | Activity [2] | Activity [3] [%] | Activity [4] | Activity [5] | Activity [6] | Activity [7] | Activity [8] | Activity [9] | Activity [10] [%] | Activity [11] | Activity [12] | Activity [13] | Activity [14] | Activity [15] | Activity [16] | Activity [17] | Activity [18] | Activity [19]
1 | N#CC[C@H](O)[C@@H]1CS1 | Active | Active | 40 | Active | Active | Active | Active | Active |  |  |  |  |  |  |  |  |  |  | 
2 | C=C[C@@H]1CNC(=S)O1 |  |  |  |  |  |  |  |  | Active | >40 | Active | Active | inactive | Active | Active |  |  |  | 
3 | C=C[C@@H](O)CC#N | Active | Active |  |  |  |  | Active | Active |  |  |  |  |  |  |  | inactive | Active |  | 
4 | N#CC[C@H](O)[C@H]1CS1 | Active | Active |  |  |  |  | Active | Active |  |  |  |  |  |  |  |  |  | Active | Dose-dependent effect
